Scp1 inh = blocks human Scp-1 phosphatase activity; Recombinant Scp1, phosphopeptide, malachite green phosphate absorbance; inhibition, % at 20 µM; 0.88% of 340,000 active;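 active means inhibition above about 50% at 20 µM, limit read from the data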;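 further: plate controls were DMSO wells with enzyme for no effect and wells lacking enzyme for full effect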
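System: SCP-1 catalytic domain; Reagent: Phospho 17-mer peptide substrate; Doses: one concentration, 20 µM, with 1.0% DMSO; Incubation: 45 min room-temperature reaction, 5 min colour, 30 min stabiliser; Signal: Phosphate-binding colour reagent, absorbance read at 630 nm.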
STEP inh = STEP (human) phosphatase inhibition. 0.25% of 360,000 active. AID 588621. inhibition, % at 20 µM. recombinant STEP, OMFP fluorogenic substrate, fluorescence;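 active means inhibition at 20 µM, scaled per plate between control wells, above about 37%, limit read from the data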;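 further: 0% = DMSO with enzyme and substrate and 100% = substrate only without enzyme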
Target sequence (P54829 whole entry, looked up): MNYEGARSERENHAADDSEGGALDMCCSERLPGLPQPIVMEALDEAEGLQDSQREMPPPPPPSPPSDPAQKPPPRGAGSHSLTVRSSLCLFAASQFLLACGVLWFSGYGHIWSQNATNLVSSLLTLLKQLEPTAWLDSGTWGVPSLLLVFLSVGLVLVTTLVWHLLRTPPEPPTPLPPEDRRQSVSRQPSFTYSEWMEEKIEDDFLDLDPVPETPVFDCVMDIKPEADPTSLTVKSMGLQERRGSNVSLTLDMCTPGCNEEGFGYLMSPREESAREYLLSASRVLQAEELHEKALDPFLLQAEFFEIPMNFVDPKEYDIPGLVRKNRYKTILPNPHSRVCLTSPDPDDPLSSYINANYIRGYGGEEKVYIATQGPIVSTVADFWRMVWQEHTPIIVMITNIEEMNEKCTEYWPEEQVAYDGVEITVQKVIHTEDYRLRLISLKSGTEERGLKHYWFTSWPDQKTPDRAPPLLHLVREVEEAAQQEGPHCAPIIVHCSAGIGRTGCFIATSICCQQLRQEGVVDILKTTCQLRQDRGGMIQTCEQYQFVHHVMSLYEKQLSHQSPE
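Also added – OMFP at 25 µM · Test system – STEP tyrosine phosphatase · Technique – FITC-channel fluorescence of OMFP product · Schedule – 20 min at room temperature, dark · Evaluation – control-normalized % inhibition with plate pattern correction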
LMPTP inh = LMPTP (human) inhibition | recombinant LMPTP-A, OMFP fluorogenic substrate, fluorescence intensity | inhibition, % at 20 µM | 0.22% of 360,000 active | AID 651560;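 active means compounds that cut the enzyme signal by at least half of the control window in the single-dose screen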;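 further: plate controls were DMSO wells with enzyme plus substrate for no effect and substrate without enzyme for full effect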
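Buffer or medium: Bis-Tris pH 6.0, DTT, detergent; Assay system: LMPTP-A enzyme; Quantity: 0.625 nM enzyme; Detection: endpoint fluorescence intensity; Times: 50 min dark incubation at room temperature; Controls: substrate-only low control, DMSO enzyme-plus-substrate high control; Doses: single 20 µM dose; Read-out: percent inhibition versus substrate-only and uninhibited controls; Reagent: 400 µM OMFP.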
rCAG binder = molecules binding r(CAG) RNA repeats. inhibition, % at 3 µM. 1.3% of 370,000 active. r(CAG) RNA repeat, TO-PRO-1 dye displacement fluorescence;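 active means inhibition above the plate cutoff, the mean of all test compounds on that plate plus 3 SD, cut at about 35% in these data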;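 further: 0% = DMSO alone and 100% = 100 µM mitoxantrone as full dye displacement; higher means more dye released from RNA so lower well fluorescence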
NadD inh = inhibitors of Staphylococcus aureus NadD; 0.78% of 360,000 active; purified NadD enzyme, colorimetric absorbance read-out; inhibition, % at 20 µM; in the data active means inhibition above about 26%
Scp1 confirm = confirmation of human Scp-1 phosphatase inhibitors; shares compounds with Scp1 inh; recombinant SCP-1 catalytic domain, phosphate release, malachite green absorbance; 61% of 2,500 active; AID 540281; inhibition, % at 20 µM;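 further: plate controls were DMSO with enzyme for no effect and buffer wells lacking enzyme for full effect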
MG interference = colorimetric interference in Scp-1 counter-screen; shares compounds with Scp1 inh; Colorimetric interference counterscreen, malachite green absorbance 630 nm; apparent inhibition (interference), % at 20 µM; 2,500 tested, under 10 active;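 further: compounds added after enzyme reaction finished so only phosphate colour detection is probed; plate controls were DMSO wells with completed Scp-1 reaction for no effect and substrate wells lacking enzyme for full effect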
Scp-1 Tm shift = Scp-1 (human) binding by thermal shift; Recombinant SCP1, Sypro Orange thermal shift Tm; AID 540329; shares compounds with Scp1 inh; thermal shift relative to vanadate control, % at 40 µM; 25% of 1,500 active;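 active means substances whose mean melting-temperature shift, as a percentage of the reference inhibitor's shift, reaches about 5.3%, limit read from the data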;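 further: 0% = Tm of DMSO wells and 100% = Tm with sodium orthovanadate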
Numbers without * were called inactive; . = no result shown. Compounds with a hit are over-represented: about 2.6% of the library has one in this group of screens.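 How the source made its calls, unless noted: active means inhibition of at least 30% at 20 µM; inactive means the rest.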

SMILES	Scp1 inh	STEP inh	LMPTP inh	rCAG binder	NadD inh	Scp1 confirm	MG interference	others
O=C(C=C1SCCS1)/C=C/c1ccco1	75.9*	5.7	34.2	10.2	8.7	51.6*	-19.7	Scp-1 Tm shift=-8.2
COc1ccc(C2c3[nH]c4ccccc4c3C[C@H]3C(=O)N(c4ccccc4C(=O)N4CCC(C(=O)O)CC4)C(=O)N23)cc1 (stereo partly drawn)	9.5	-0.4	-1.0	29.0	12.3	.	.
O=C(NCCc1ccccc1)c1ccc(-c2ccccc2C(F)(F)F)o1	96.8*	.	.	-1.5	.	20.1	-27.2
COc1ccc(N2CCN(C(=O)Cc3ccc(S(=O)(=O)N4CCOCC4)s3)CC2)cc1	80.9*	0.0	9.9	13.1	-0.2	69.4*	-11.8	Scp-1 Tm shift=4.5
Cc1cc(C)cc(OCc2ccc(C(=O)O)o2)c1	-12.6	0.3	-0.4	4.3	-2.1	.	.
Cc1ccc(N=Nc2ccc(O)c(/C=N\NC(=O)c3ccc(N)cc3)c2)cc1C	94.9*	37.9	41.1	11.5	48.3*	73.7*	-11.2	Scp-1 Tm shift=-1.0
CCC(NC(=O)Cn1cnc2c(=O)n(C)c(=O)n(C)c21)c1ccccc1 (stereo not drawn)	0.4	0.7	-0.8	4.7	-2.7	-7.8	-11.5
COc1ccc2c(c1)[N+](C)(C)C(C)(C)C=C2C	93.4*	-1.9	-2.4	-1.9	17.0	86.2*	-12.3	Scp-1 Tm shift=-21.2
CCc1cc2c(nc1CC)CCCN2S(=O)(=O)c1c(C)noc1C	.	.	.	1.0	.	.	.
CC(=O)N1CCOc2ccc(S(=O)(=O)NCCc3ccc(S(N)(=O)=O)cc3)cc21	5.9	-1.2	-0.2	2.9	-1.1	.	.
COc1ccccc1OCCOc1ccc(/C=C2\C(=N)N3N=C(S(C)(=O)=O)SC3=NC2=O)cc1	80.0*	3.1	12.3	32.3	24.8	55.7*	-11.7	Scp-1 Tm shift=6.9*
CC(C)=CCc1c(O)ccc2c1OC(c1ccc(O)c(O)c1)CC2=O (stereo not drawn)	-4.0	-2.7	1.0	11.2	1.3	.	.
COc1ccc(-c2nnc(SCC(=O)N/N=C(\C)c3ccc(-c4ccccc4)cc3)n2-c2ccc(C)cc2)cc1	.	.	.	11.3	.	.	.
C[C@H](c1ccccc1)N1C[C@@H](COCc2ccccc2)Oc2cccc(Oc3ccc(C(C)(C)C)cc3)c2S1(=O)=O	.	.	.	4.3	.	.	.
O=C(/C=C/c1ccco1)N(c1ccccn1)c1ccccn1	65.0*	26.3	14.8	15.7	-0.6	69.2*	-5.7	Scp-1 Tm shift=6.3*
COc1cccc(CCNC(=O)CCc2nnc(Cc3cc(OC)ccc3OC)o2)c1	-8.3	-1.3	-0.8	-8.8	-5.8	.	.
C/C=C/c1ccc([C@@H]2[C@H](CO)N(S(C)(=O)=O)[C@H]2CN(C)C(=O)CC)cc1	.	.	.	4.8	.	.	.
COc1ccc(-n2c(Cc3cccn3C)nnc2SCC(=O)NCc2ccc(F)cc2)cc1	90.2*	-3.3	-0.3	-1.5	5.5	-1.8	-7.9
O=Cc1ccc2oc3nc4n(c(=O)c3c(=O)c2c1)CCCS4	80.4*	4.8	45.2	17.9	10.3	66.9*	-10.7	Scp-1 Tm shift=-3.9
CCc1ccc(NC(=O)CS(=O)CC(=O)Nc2ccc(F)cc2F)cc1 (stereo not drawn)	93.7*	10.0	6.2	3.5	-0.8	89.0*	-4.3	Scp-1 Tm shift=-20.7
COc1ccc(S[C@]2(C(=O)N3CCN(C(C)=O)CC3)CC(=O)N(C(=O)/C=C/c3ccccc3)[C@@H]2c2ccc(OC)cc2)cc1	.	.	.	16.1	.	.	.
Cc1ccc(NC(=O)Cn2nnc(-c3ccccc3F)n2)cc1C	.	.	.	4.6	.	.	.
CCCCOc1ccc(C(=O)n2ccc3ccc(-c4ccc5ccn(Cc6cccc(C(=O)OC)c6)c5c4)cc32)cc1	.	.	.	16.6	.	.	.
O=C(CCCN1C(=O)/C(=C\c2cccc(Br)c2)SC1=S)Nc1ccc(C(=O)O)cc1	.	-0.5	13.6	5.6	6.2	.	.
O=C(NCCc1c[nH]c2ccccc12)OCc1cn(Cc2cc(F)cc(F)c2)nn1	.	.	.	0.4	.	.	.
COc1ccccc1C=C1SC(=S)NC1=O	47.2	2.0	1.4	6.6	7.7	.	.
N#Cc1cccc(CNCC(=O)N2CCC3(CC2)OCCO3)c1	.	.	.	0.2	.	.	.
CN1C(=O)c2cc(NS(=O)(=O)c3cccc(F)c3)ccc2OC[C@@H]2O[C@H](CC(=O)O)CC[C@H]21	.	.	.	0.0	.	.	.
